Entries after “also recorded” stand apart in the source; their conditions may differ. Read-outs that look alike come from different tables or passages of the source.

Assay [1] concerns Human keratinocytes. The experiment in a line: Keratinocyte migration after wounding. In kind it is cell-based. The settings on record: for Keratinocyte migration into wound area: 3 d, antibody No. 425 10 μg/ml, AG1478 30 nM, OSU8-1 1 μM; for Block of migration relative to the control: 10 μM, Fig. 6 b. The method in brief: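 Human keratinocytes grown on type I collagen-coated dishes or 6-well plates. At subconfluency, switched to BHE-free medium and scraped with a wide silicone rubber scraper. Washed once to remove floating cells, then re-fed BHE-free medium with or without test compound, antibody No. 425 (10 μg/ml), AG1478 (30 nM), or test compound plus HB-EGF (20 ng/ml). Cultured 3 d at 37°C.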

Assay [2] has as its system Human keratinocytes. The experiment in a line: Keratinocyte growth. The settings on record: 3 d. In kind it is cell-based. A digest of the protocol:
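Human keratinocytes kept in supplemented MCDB153. Seeded at 10^5 cells/well in 6-well plates and grown 3 d with or without test compound (1 μM), EGFR neutralizing antibody No. 425 (10 μg/ml) or AG1478 (30 nM). Values are averages of triplicate experiments.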

The next assay concerns EGFR. As to the kind of experiment: Wound-induced EGFR tyrosine phosphorylation in cultured keratinocytes. The settings on record: wounded keratinocytes. It counts as cell-based, human. A digest of the protocol: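 Keratinocytes grown 72 h on collagen-coated 10-cm dishes (5 × 10^5/dish). Starved 2 h in BHE-free medium ± test compound (1 μM), cycloheximide (50 μM) or HB-EGF neutralizing antibody No. 197 (10 μg/ml). Tip-scrape wounded, incubated set times at 37°C. Lysates in Triton/vanadate buffer; EGFR immunoprecipitated overnight at 4°C with protein A-Sepharose. Run on 6% SDS-PAGE, PVDF-blotted, probed, ABC/ECL detection.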

Assay [3] concerns AP-tag TGF-α. The experiment in a line: TPA-inducible shedding of AP-tag TGF-α in CHO transfectants. The settings on record: 60 nM TPA; for Percent inhibition at 1 μM TGF-α: 1 μM inhibitor, CHO transfectants. It counts as cell-based, human.
In another assay the target is T1, MMP-1 (Homo sapiens, UniProt P03956).
T1 sequence (P03956 100-469): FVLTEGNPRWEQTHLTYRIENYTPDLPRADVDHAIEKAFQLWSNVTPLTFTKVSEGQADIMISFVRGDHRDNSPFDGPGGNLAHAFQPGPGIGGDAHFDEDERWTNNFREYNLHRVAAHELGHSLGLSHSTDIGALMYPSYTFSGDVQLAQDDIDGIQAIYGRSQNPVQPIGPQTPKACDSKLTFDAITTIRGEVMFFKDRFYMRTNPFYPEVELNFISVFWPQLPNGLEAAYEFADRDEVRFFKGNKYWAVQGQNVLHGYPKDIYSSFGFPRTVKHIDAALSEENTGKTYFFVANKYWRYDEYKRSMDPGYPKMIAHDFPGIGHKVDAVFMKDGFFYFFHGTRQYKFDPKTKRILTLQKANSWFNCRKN
The experiment in a line: MMP-1 inhibition. It counts as biochemical.

For another assay, the target named is MMP-3 (Homo sapiens, UniProt P08254). As to the kind of experiment: MMP-3 inhibition. The settings on record: read-out: IC50 MMP-3. It counts as biochemical.
The target of a further assay is MMP-9 (Homo sapiens, UniProt P14780). The experiment in a line: MMP-9 inhibition. It counts as biochemical. To be noted: read-out: IC50 MMP-9.
Assay [4] deals with AP-tag HB-EGF. As to the kind of experiment: TPA-inducible shedding of AP-tag HB-EGF in CHO transfectants. It counts as cell-based, human. To be noted: 60 nM TPA.
For assay [5], the system named is AP-tag AR. The experiment in a line: TPA-inducible shedding of AP-tag AR in CHO transfectants. The settings on record: 60 nM TPA. In kind it is cell-based, human.
Assay [6] relates to wild-type HB-EGF, TGF-α, and AR. As to the kind of experiment: TPA-inducible shedding of wild-type ligands in CHO transfectants. It counts as cell-based, human. The settings on record: 10 μM, Fig. 2 b. The method in brief: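 CHO cells stably expressing untagged HB-EGF, AR or TGF-α, seeded at 2 × 10^5/6-cm dish, grown 24 h in Ham's F12/10% FCS. Surface-biotinylated with 0.1 mg/ml sulfo-NHS-biotin, 15 min on ice. Preincubated ±10 μM test compound for 10 min, then 30 min at 37°C with TPA plus compound. Ligands immunoprecipitated with specific antibodies and protein A; SDS-PAGE/Western blot, avidin-HRP/ECL detection.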

The subject of the next assay is EGFR ligands. As to the kind of experiment: Release of soluble EGFR ligands from wounded keratinocytes. It counts as cell-based, human. The settings on record: 1 μM. The method in brief: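 Subconfluent keratinocytes in BHE-free medium tip-scraped in cross-stripes 5 mm apart, washed, then re-fed with or without test compound. Conditioned media collected at several times (37°C). Media added to EP170.7 cells (2 × 10^4/well) for 36 h, then [3H]thymidine (1 μCi/well) for 6 h; DNA incorporation measured. HB-EGF neutralised by preincubating with antibody No. 197 (10 μg/ml final). Four independent experiments.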

The subject of assay [7] is AP-tag HB-EGF. The experiment in a line: Wound-induced shedding of AP-tag HB-EGF in HaCat transfectants. It counts as cell-based, human. The settings on record: 1 μM, 60 min after wounding.
In assay [8] the test system is AP-tag AR. As to the kind of experiment: Wound-induced shedding of AP-tag AR in HaCat transfectants. In kind it is cell-based, human. The settings on record: 1 μM, 60 min after wounding.
Assay [9] deals with AP-tag TGF-α. The experiment in a line: Wound-induced shedding of AP-tag TGF-α in HaCat transfectants. It counts as cell-based, human. The settings on record: 1 μM, 60 min after wounding.
Assay [10] concerns keratinocytes. The experiment in a line: Juxtacrine growth factor assay. It counts as cell-based, human. To be noted: 1 μM, Fig. 7 a. A digest of the protocol:
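Keratinocytes plated at 10^5 cells/well and grown 12 h. Soluble HB-EGF/AR stripped by washing in medium containing 2 M NaCl. Cells fixed in 5% buffered formalin for 5 min, then washed in RPMI 1640/10% FCS. EP170.7 cells (10^5/well) added with [3H]thymidine for 6 h. Thymidine incorporation into EP170.7 DNA measured. Averages of triplicate experiments.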

Assay [11] has as its system keratinocytes. As to the kind of experiment: Keratinocyte migration assay in a Boyden chamber. In kind it is cell-based, human. The method in brief:
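Keratinocytes grown 72 h on collagen-coated dishes, detached with trypsin-EDTA for ≤1 min, resuspended at 10^5 cells/ml. Samples placed in bottom wells of a 48-well Boyden chamber: recombinant HB-EGF, or serially diluted 48-h wounded-culture conditioned medium, with test compound added top or bottom. Collagen-coated 8-μm polycarbonate membrane; 50 μl cells per top well. Ran 4 h at 37°C. Migrated cells fixed, hematoxylin-stained, counted microscopically.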

The subject of assay [12] is plasminogen-deficient mice. To be noted: plasminogen-deficient mice ref Lund et al. 1999; cited from earlier work.
A further assay has as its system BALB/c mice. As to the kind of experiment: In vivo wound assay, full-thickness wounds in mice. To be noted: HB-EGF 5 μg/ml in addition to 10 mM OSU8-1, day 6. The method in brief:
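Female BALB/c mice, 8 wk old, housed singly, anaesthetised with diethylether. Two 6-mm full-thickness punch wounds on the back, left open. Each wound received 500 μl daily for 5 d. One side got vehicle (1.5% carboxymethylcellulose in sterile PBS). The other got 10 mM test compound (n = 10) or test compound plus 5 μg/ml HB-EGF (n = 5). Wounds excised day 6, formalin-fixed, sectioned anterior-posterior, anti-cytokeratin stained.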

Sequence of MMP-3 (P08254 100-477, species assumed): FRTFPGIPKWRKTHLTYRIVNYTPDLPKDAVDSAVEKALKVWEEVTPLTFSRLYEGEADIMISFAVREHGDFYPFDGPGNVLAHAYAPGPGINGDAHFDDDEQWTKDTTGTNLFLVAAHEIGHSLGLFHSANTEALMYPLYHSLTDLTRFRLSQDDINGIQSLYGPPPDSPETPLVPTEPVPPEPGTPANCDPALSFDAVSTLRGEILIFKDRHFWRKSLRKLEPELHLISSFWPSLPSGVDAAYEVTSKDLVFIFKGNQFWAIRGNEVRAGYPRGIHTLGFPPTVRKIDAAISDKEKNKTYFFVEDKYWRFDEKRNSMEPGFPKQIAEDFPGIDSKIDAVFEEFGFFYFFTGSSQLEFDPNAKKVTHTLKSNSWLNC
Sequence of MMP-9 (P14780 94-707, species assumed): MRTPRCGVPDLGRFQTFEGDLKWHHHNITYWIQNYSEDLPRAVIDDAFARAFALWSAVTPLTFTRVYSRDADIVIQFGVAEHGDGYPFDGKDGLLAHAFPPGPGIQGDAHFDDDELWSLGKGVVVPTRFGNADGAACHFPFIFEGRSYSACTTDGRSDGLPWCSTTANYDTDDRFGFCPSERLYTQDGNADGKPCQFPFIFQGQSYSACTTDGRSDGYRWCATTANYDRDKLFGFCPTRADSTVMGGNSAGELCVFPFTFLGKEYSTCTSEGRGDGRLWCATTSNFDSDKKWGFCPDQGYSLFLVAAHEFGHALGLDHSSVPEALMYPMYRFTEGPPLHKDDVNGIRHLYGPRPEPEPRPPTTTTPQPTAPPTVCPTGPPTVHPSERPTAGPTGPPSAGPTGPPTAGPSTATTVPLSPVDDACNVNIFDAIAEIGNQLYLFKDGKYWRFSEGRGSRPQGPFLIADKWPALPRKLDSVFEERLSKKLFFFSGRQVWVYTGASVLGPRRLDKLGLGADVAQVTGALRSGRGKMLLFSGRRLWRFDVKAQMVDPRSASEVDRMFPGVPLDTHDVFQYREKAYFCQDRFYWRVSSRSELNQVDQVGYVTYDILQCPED

Turning to `COc1cc2ncnc(Nc3cccc(Cl)c3)c2cc1OC` [AG1478, reference compound], the “Keratinocyte migration into wound area” value in the assay on Human keratinocytes [1] is listed as “suppressed”. Besides, in the assay with Human keratinocytes [2] (antibody No. 425 10 μg/ml, AG1478 30 nM), the “Proliferation, % of the control” value is recorded as 10–15 % of the control.
With `C[C@@H]1C[C@@H]([C@H](O)CC2CC(=O)NC(=O)C2)C(=O)[C@@H](C)C1` [Cycloheximide, cycloheximide], the “EGFR activation induced by wounding” value in the assay with EGFR (50 μM) is “failed to abrogate; also recorded: did not abrogate”.
`CNC(=O)[C@H](Cc1cccc2ccccc12)NC(=O)[C@@H](CC(=O)NO)CC(C)C` [OSU7-6, [4-(N-hydroxyamino)-2R-isobutylsuccinyl]-L-3-(1-naphthyl)-alanine-N-methylamide]: the “Percent inhibition at 1 μM TGF-α” value in the assay with AP-tag TGF-α [3] (30 min) turned out to be 5%. The IC50 came to 0.35 nM on MMP-1 (read-out: IC50 MMP-1), 2 nM on MMP-3 and 0.4 nM at MMP-9. The “Block of migration relative to the control” value in the assay with Human keratinocytes [1] is reported as ~70%.
As for `CNC(=O)[C@H](Cc1cccc2c1CCCC2)NC(=O)[C@H](CC(C)C)[C@H](C)C(=O)NO` [OSU8-1, [4-(N-hydroxyamino)-2R-isobutyl-3S-methylsuccinyl]-L-3-(5,6,7,8-tetra-hydro-1-naphthyl)alanine-N-methylamide], the “Block of shedding of AP-tag HB-EGF” value in the assay with AP-tag HB-EGF [4] (1 μM, Fig. 2 a) is on record as “markedly blocked”. In the assay on AP-tag HB-EGF [4] (10 μM, Fig. 2 a), the “Block of TPA-inducible shedding of AP-tag HB-EGF” value is given as “significantly blocked”. Also, in the assay with AP-tag AR [5] (1 μM inhibitor, 30 min, CHO transfectants), the “Percent inhibition at 1 μM AR” value was determined as 70%. In the assay with AP-tag AR [5] (1 μM, Fig. 2 a), the “Block of shedding of AP-tag AR” value is “markedly blocked”. Further, in the assay on AP-tag AR [5] (10 μM, Fig. 2 a), the “Block of TPA-inducible shedding of AP-tag AR” value is on record as “significantly blocked”. In the assay with AP-tag TGF-α [3] (1 μM, Fig. 2 a), the “Block of shedding of AP-tag TGF-α” value is given as “partially blocked”. For the same molecule, the “Block of TPA-inducible shedding of AP-tag TGF-α” value in the assay on AP-tag TGF-α [3] (10 μM, Fig. 2 a) is “significantly blocked”. For the same molecule, the IC50 is 0.3 nM on MMP-1 (read-out: IC50 MMP-1); 0.3 to 2.9 nM on MMP-1 (read-out: IC50s for all three MMPs, range across MMP-1, MMP-3 and MMP-9); 2.9 nM on MMP-3; 0.3 nM at MMP-9. The “TPA-inducible shedding of wild-type HB-EGF, TGF-α, and AR” value in assay [6] is given as “abrogation”. For the same molecule, in the assay on EGFR ligands, the “Release of EGFR ligands after wounding” value was “abrogated completely”. In the assay on EGFR (1 μM), the “EGFR activation after wounding” value was “abrogated completely”. In the assay with AP-tag HB-EGF [7], the “Inhibition of wound-induced shedding of AP-tag HB-EGF” value was “effective at inhibiting”. Also, in the assay with AP-tag AR [8], the “Inhibition of wound-induced shedding of AP-tag AR” value is reported as “effective at inhibiting”. Also, the “Effect on wound-induced AP-tag TGF-α shedding” value in the assay on AP-tag TGF-α [9] is given as “no effect”. The “Keratinocyte migration into wound area” value with Human keratinocytes [1] is “significantly suppressed”. For the same molecule, the “Inhibition of cell growth” value in the assay with Human keratinocytes [2] (1 μM, Fig. 7 b) is on record as ~50%. The “Juxtacrine growth activity of keratinocytes” value in the assay with keratinocytes [10] is “slightly upregulated”. Also, in the assay on keratinocytes [11] (48-h conditioned medium of wounded keratinocytes, 1 μM OSU8-1, Fig. 7 d), the “Fold less potent at promoting migration: conditioned medium collected in the presence of OSU8-1” value is ~30 fold. Moreover, the “Effect on migration of keratinocytes induced by conditioned medium” value in the assay on keratinocytes [11] (various concentrations of OSU8-1 added to the conditioned medium, Fig. 7 e) is given as “no effect”.
With `COc1ccc(S(=O)(=O)N2Cc3cc(O)c(O)cc3CC2C(=O)NO)cc1` (centres unmarked) [OSU9-6, [6,7-dihydroxy-3-(N-hydroxycarbamoyl)-2-(4-methoxybenzenesulfonyl)-1,2,3,4-tetrahydroisoquinoline]], the “Percent inhibition at 1 μM TGF-α” value with AP-tag TGF-α [3] (30 min) turned out to be 5%. In addition, in the assay on Human keratinocytes [1], the “Block of migration relative to the control” value is listed as ~70%.
As for `CCCCCCCCCCCCCC(=O)O[C@@H]1[C@@H](C)[C@@]2(O)[C@@H](C=C(CO)C[C@]3(O)C(=O)C(C)=C[C@@H]23)[C@@H]2C(C)(C)[C@]12OC(C)=O` [TPA, 12-O-tetradecanoylphorbol-13-acetate, reference compound], the “Induction of shedding of AP-tag HB-EGF” value in the assay on AP-tag HB-EGF [4] (30 min) is given as “induced the shedding”. The “Induction of shedding of AP-tag AR” value with AP-tag AR [5] (30 min) was “less effective”. Moreover, the “Induction of shedding of AP-tag TGF-α” value in the assay with AP-tag TGF-α [3] (30 min) is listed as “induced the shedding”.
As to `CNC(=O)[C@H](Cc1c[nH]c2ccccc12)NC(=O)[C@@H](CC(=O)NO)CC(C)C` [galardin], the Wound healing entry in assay [12] is reported as “completely arrested”.

B1: HB-EGF: human recombinant heparin-binding EGF-like growth factor, soluble form (protein, UniProt Q99075 63-148, looked up)
Heparin-binding EGF-like …: DLQEADLDLLRVTLSSKPQALATPNKEEHGKRKKKGKGLGKKRDPCLRKYKDFCIHGECKYVKELRAPSCICHPGYHGERCHGLSL
For B1, the “Concentration of maximal stimulation of keratinocyte migration” value in the assay with keratinocytes [11] (recombinant HB-EGF, Boyden chamber, Fig. 7 c) is 10 ng/mL. Moreover, the “Keratinocyte migration and regeneration of the epidermis” value in the assay on BALB/c mice is given as “completely restored”.
